# Dynein cargo inh = dynein cargo transport inhibition | 3617.4 mouse cells, GR-EGFP nuclear translocation imaging; test concentration mostly 20 µM; stimulated with dexamethasone, 1 µM; active compounds read low | z-score, hits read low | actives 0.47% (n = 220,000) | AID 1381;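 active means plate z-score of nuclear minus cytoplasmic receptor signal below a set negative limit, without overly bright fluorescence or cell loss, cut at about -3.5 in these data, passing the limit was not always enough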;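 further: z-score of nuclear minus cytoplasmic ring GR-EGFP intensity difference per well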
#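 medium = tetracycline-free induction medium containing charcoal-stripped FBS | probe or stimulus = dexamethasone, 1.0 µM final | timing = 48 h induction, then 1 h compound, then 30 min agonist, 37 °C | detection = automated 10x imaging of fixed Hoechst-stained cells | read-out basis = nuclear versus cytoplasmic GR-EGFP signal, averaged per well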
# bCat nuc transl = beta-catenin nuclear translocation modulation; HeLa beta-catenin nuclear translocation, immunofluorescence imaging; nuclear translocation activity, % at 5 µM; actives 0.3% (n = 190,000); AID 1665;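 active means nuclear translocation activity above 50% at 5 µM, with a well cell count of 50 or more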;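 further: per-cell ratio of nuclear to cytoplasmic median beta-catenin stain intensity; plate controls were DMSO negative control for no effect and GSK-3 inhibitor IX positive control for full effect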
#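 test system = HeLa cells, endogenous beta-catenin | dosing = single 5 µM dose plus 0.02–20 µM confirmation series | times = compound treatment 24 h, 37°C, 5% CO2 | technique = beta-catenin immunofluorescence imaging with DAPI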
# L major viab = inhibitors of Leishmania major promastigote growth; Leishmania major promastigotes, resazurin fluorescence viability; inhibition, % at 10 µM; actives 9% (n = 200,000); in the data active means inhibition above about 50%;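 further: promastigotes grown with compound for 44 hours at 28 °C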
# CHOP inhibitor = blocks CHOP induction under ER stress; CHO-K1 CHOP-promoter luciferase, tunicamycin-induced, 15-18 h; inhibition, % at 10 µM; actives 3.8% (n = 220,000);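 active means compounds that reduced the stress-induced luciferase reporter signal by more than about 70% of percent inhibition, limit read from the data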;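 further: 0% = tunicamycin plus vehicle and 100% = wells without tunicamycin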
# MT stabilizer = microtubule stabilizers in HeLa cells; HeLa tubulin immunostaining HCS, 24 h; share of cells brighter than vehicle mean+2SD; actives 0.83% (n = 200,000); % tubulin-high responders, % at 10 µM; AID 2205;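 active means plate Z-score above 3 for both tubulin-high and condensed-nucleus cell shares, with cell loss under 80%, at 10 µM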;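 further: anti alpha tubulin signal scored within the nucleus-defined area of each cell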
# Autophagy HCS = modulators of autophagy; MEF GFP-LC3 puncta imaging; test concentration mostly 10 µM; calls only at 10 µM (by protocol); actives 0.98% (n = 190,000); AID 463193;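 active means percentage of spot-positive cells more than 3 SD above its plate mean, without a fluorescence outlier flag or 80% toxicity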;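 further: spot-positive cell cutoff set from DMSO-treated cells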
# * hit, by the source's call; i = inactive; . = not tested or not shown; + = active, no number. Only some compounds are listed: those with a hit (about 12% of all), similar ones and a draw of the others.
SMILES,Dynein cargo inh,bCat nuc transl,L major viab,CHOP inhibitor,MT stabilizer,Autophagy HCS
O=C(CSc1nc2nn(-c3ccccc3)c(=O)c-2c2n1CCCCC2)NCCCc1ccccc1,1.1,3,-2,-17,2,i
Cc1noc(C)c1COC(=O)[C@H](C)NS(=O)(=O)c1ccc(Cl)c(Cl)c1,0.46,-7,73*,-23,1,i
CCCN1C(=O)S/C(=C\c2ccc(N3CCOCC3)cc2C)C1=O,-2.1,0,13,22,5,i
COC(=O)c1c(NC(=O)CN2CCCc3ccccc32)sc(C)c1C,-0.058,.,89*,70*,4,i
CCN(CC)C(=O)/C(=C/c1cccc([N+](=O)[O-])c1)NC(=O)c1ccco1,-0.18,0,0,14,2,i
COc1ccc(-c2nn(-c3ccccc3)cc2/C=N/Nc2ccc3ccccc3n2)cc1OC,0.62,.,51*,13,2,i
CNCc1ccccc1OCC(=O)Nc1ccccc1OC,0.4,.,1,22,3,i
CC(C)(C)OC(=O)NCCCC[C@H](NC(=O)c1nc[nH]c1C(=O)NC(c1ccccc1)c1ccccc1)C(=O)OC(C)(C)C,-0.14,4,-5,14,2,i
C=CCN(c1cccc(C(F)(F)F)c1)S(=O)(=O)c1cccc(C(=O)OCC(=O)NCCC)c1,-0.72,1,-1,18,4,i
CCOC(=O)C1=C(C)N(CC(C)C)C(=O)/C1=C\c1ccc(OCC(=O)Nc2ccccc2)cc1,-3.1,0,81*,17,3,i
CCC(=O)NC(=S)NNC(=O)COc1ccc(Br)cc1,-0.23,1,74*,26,1,i
CCOC(=O)c1nc2sc(C)c(C)c2c(=O)[nH]1,-0.33,.,-6,3,4,i
COc1ccccc1-n1cnnc1SCC(=O)c1ccc[nH]1,0.44,.,-5,-14,4,i
O=C(Nc1ccccc1-c1ccccc1)NC1CC2CCCC(C1)N2Cc1ccc(F)cc1 (stereo unspecified),0.29,0,69*,31,3,i
C=CCN(Cc1nc(-c2ccc(OC)c(OC)c2)oc1C)C1CCS(=O)(=O)C1 (stereo unspecified),0.35,0,54*,7,2,i
Cc1ccc(NC(=O)C(=O)NNC(=O)c2ccccc2C)cc1Cl,0.069,-1,2,71*,2,i
Cc1ccc(N=Cc2c(O)[nH]c3ccccc23)c([N+](=O)[O-])c1,-1.1,0,-2,0,4,i
COc1cc(C2=NOC(C(=O)NCc3ccc(F)cc3)C2)cc(OC)c1OC (stereo unspecified),1.2,73*,-2,.,24*,+
c1ccc2c(N3CCCCCC3)nc(-c3ccncc3)nc2c1,0.27,-4,87*,48,1,i
Cc1ccc(C(=O)NCc2ccco2)cc1S(=O)(=O)Nc1cccc(C)c1C,0.58,.,16,65,1,i
COc1ccc(C(=O)/C=C/c2ccc(OC)c(O)c2)c(F)c1,0.034,1,82*,-26,7,i
COCC1CCCN(Cc2nc(C(c3ccccc3)c3ccccc3)no2)C1 (stereo unspecified),-0.24,-2,31,8,3,+
CC(CC1C(C#N)=C(N)SC(N)=C1C#N)c1ccccc1 (stereo unspecified),-0.76,-1,-6,-24,1,i
Cc1nc(C)c(C(=O)N/N=C/c2c[nH]c3ccccc23)s1,0.92,3,4,32,13,i
Cc1cc(C)c2c(=O)c(/C=C3\NC(=S)NC3=O)coc2c1,0.099,1,.,15,.,.
SMILES,Dynein cargo inh,bCat nuc transl,L major viab,CHOP inhibitor,MT stabilizer,Autophagy HCS
CC(C)(C)c1ccc(C(=O)Nc2ccccc2NC(=O)c2ccco2)cc1,-0.17,0,18,72*,3,i
CCC1CCCCN1CCCn1c(=S)[nH]c2ccccc2c1=O (stereo unspecified),2.3,2,97*,26,3,i
Cc1[nH]c(=S)[nH]c(=O)c1Cc1ccc(OCC(C)C)cc1,-0.63,11,2,17,15*,i
COCCNC(=O)c1cnn2c1NC(c1ccco1)CC2C(F)(F)F (stereo unspecified),-0.69,-2,-5,-4,4,i
CN(C)/C=N/C(=S)Nc1ccc(Br)cc1F,-0.82,-4,-4,17,2,i
N#Cc1nc(COc2ccc(Cl)cc2)oc1N1CCCCCC1,-0.76,.,6,71*,6,i
CCOC(=O)C1CCCN(c2c(Nc3cccc(C)c3)c(=O)c2=O)C1 (stereo unspecified),-1,.,1,6,3,i
CCn1c(=N)n(CC(O)c2ccccc2)c2ccccc21 (stereo unspecified),-0.41,1,12,0,2,i
O=C1CC(c2cccc(Br)c2)c2cc3c(cc2N1)CCC3 (stereo unspecified),0.43,0,3,108*,28*,i
Cc1ccc(S(=O)(=O)c2c(C)cc(C)nc2Cl)cc1,-0.14,2,-3,7,1,i
COc1cc(-n2c(-c3ccccc3)n[nH]c2=S)c(OC)cc1Cl,0.65,1,59*,-8,3,i
Cc1ccc(-c2nc(CSCC(=O)N3CCOCC3)c(C)o2)cc1,-1.1,2,-5,8,6,i
O=C(CSc1nnnn1-c1ccccc1)Nc1ccc(Cl)cc1,-0.87,-2,-1,88*,3,i
COCCN1C(=O)c2cc(C(=O)Nc3cccc(F)c3)ccc2C1Nc1cccc(F)c1 (stereo unspecified),-0.67,-2,-8,90*,4,i
CCCc1cc2c(cc1NC(=O)c1ccc(C(C)(C)C)cc1)OCO2,2.9,-1,9,37,4,i
CCNCc1ccc(OCc2cccs2)c(OCC)c1,-0.89,0,54*,17,3,i
CCOC(=O)c1ccccc1NC(=O)c1cccs1,-0.71,0,4,92*,5,i
CCOc1ncccc1C(=O)OCc1ccc(C(=O)OC)cc1,-0.17,68*,-1,-35,18*,i
Cc1ccc(N2CCN(c3ccc(C)cc3)C2c2cccnc2)cc1,-0.064,3,86*,76*,1,i
COc1ccc(NC(=O)[C@@H](NC(=O)c2ccccc2)C(C)C)cc1S(=O)(=O)N1CCCCC1,-0.036,-2,72*,11,3,i
Cc1ccc(NC(=S)Nc2ccc(F)cc2)c(C)c1,-1.4,0,26,22,4,i
